These results are taken from ChEMBL document CHEMBL1158806, “Cytotoxic activity of some natural and synthetic guaianolides” (J Nat Prod, 2005).

What all share (type): functional, cell-based
In one experiment the test system is 1A9. The experiment is described as follows: Cytotoxicity against human 1A9 cells after 3 days by SRB assay. As to conditions: 1A9, 72 h. The essentials: (§1)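 Cells kept in RPMI-1640 with 25 mM HEPES, 0.25% sodium bicarbonate, 10% FBS and 100 µg/mL kanamycin. Freshly trypsinized cells seeded at 1500-7500 per well, with compound added from DMSO-diluted stock. After 3 days, attached cells fixed with cold 50% TCA and stained with 0.4% SRB. Bound dye solubilized and absorbance read at 562 nm. IC50 is 50% growth reduction, mean of three determinations.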
(In general: The SRB assay estimates cell density from bound dye.)

For another experiment, the system named is KB. The experiment is described as follows: Cytotoxicity against human KB cells after 3 days by SRB assay. The conditions noted are these: 72 h. A digest of the protocol:
as §1

Another experiment relates to HCT-8. Description: Cytotoxicity against human HCT8 cells after 3 days by SRB assay. As to conditions: HCT-8, 72 h. The essentials:
as §1

In the next experiment the test system is A549. Description: Cytotoxicity against human A549 cells after 3 days by SRB assay. As to conditions: A549, 72 h. A digest of the protocol:
as §1

Another experiment relates to MCF7. Description: Cytotoxicity against human MCF7 cells after 3 days by SRB assay. The conditions noted are these: MCF7, 72 h. The essentials: as §1
A short description of experiment [1]: Cytotoxicity against human KBVIN cells after 3 days by SRB assay. The conditions noted are these: 72 h. A digest of the protocol:
as §1

A further experiment relates to SK-MEL-2. The experiment is described as follows: Cytotoxicity against human SK-MEL-2 cells after 3 days by SRB assay. The conditions noted are these: SK-MEL-2, 72 h. The essentials: as §1

With `CC(=O)O[C@H]1C(=O)[C@@]2(C)[C@H]([C@H](OC(=O)c3ccccc3)[C@]3(O)C[C@H](OC(=O)[C@H](O)[C@@H](NC(=O)c4ccccc4)c4ccccc4)C(C)=C1C3(C)C)[C@]1(OC(C)=O)CO[C@@H]1C[C@@H]2O` [PACLITAXEL], the IC50 in the experiment with 1A9 stood at 0.002 µM; in the experiment with KB, 0.001 µM; with HCT-8 it was 0.013 µM.

On to `C=C1C(=O)O[C@H]2[C@H]1[C@@H](OC(=O)[C@](C)(O)CCl)CC(=C)[C@@H]1C[C@H](O)[C@]3(CO3)[C@H]21` [CHLOROHYSSOPIFOLIN C], for which the IC50 came out at 9.3 µM in the experiment on A549; 1.5 µM with MCF7; 0.8 µM in the experiment on 1A9; 2 µM in the experiment with KB; 1.5 µM in experiment [1]; 1.6 µM with HCT-8.

Regarding `C=C1C(=O)O[C@H]2[C@H]1[C@@H](OC(=O)[C@](C)(O)CO)CC(=C)[C@@H]1C[C@H](O)[C@]3(CO3)[C@H]21` [BABYLIN A], the IC50 with A549 and in the experiment on MCF7 was over 26.3 µM throughout.

Consider `C=C1C(=O)O[C@H]2[C@H]1[C@@H](OC(=O)[C@](C)(O)CBr)CC(=C)[C@@H]1C[C@H](O)[C@]3(CO3)[C@H]21`, for which the half-maximal inhibitory concentration (IC50) with A549 came to 4.3 µM; in the experiment on 1A9, 1.1 µM; in the experiment on KB it was 1.1 µM; in experiment [1], 6.3 µM; with HCT-8 it was 1.3 µM; in the experiment on SK-MEL-2, 3.6 µM.

In the case of `C=C1C(=O)O[C@H]2[C@H]1[C@@H](OC(=O)[C@]1(C)CO1)CC(=C)[C@@H]1C[C@H](O)[C@]3(CO3)[C@H]21` [REPIN], the IC50 stood at 2.5 µM in the experiment with A549; 1.1 µM in the experiment on MCF7; 0.3 µM in the experiment on 1A9; 1.4 µM in the experiment on KB; 0.8 µM in experiment [1]; 0.8 µM in the experiment with HCT-8. For the same molecule, the IC50 with SK-MEL-2 worked out at 2.5 µM.

Regarding `C=C1C(=O)O[C@H]2[C@H]1[C@@H](OC(=O)[C@](C)(O)CI)CC(=C)[C@@H]1C[C@H](O)[C@]3(CO3)[C@H]21`, the IC50 came out at 7.3 µM with A549, 0.8 µM with 1A9, 2 µM in the experiment with KB and 1.8 µM in experiment [1].

Regarding `C=C1C(=O)O[C@H]2[C@H]1[C@@H](OC(=O)[C@](C)(O)CCl)CC(=C)[C@@H]1C[C@H](O)[C@](O)(CCl)[C@H]21` [CENTAUREPENSIN], the IC50 in the experiment with A549 came to 10.3 µM; with 1A9, 0.7 µM; with KB, 4.1 µM; in experiment [1], 2.8 µM.

`C=C(C)C(=O)O[C@H]1CC(=C)[C@@H]2C[C@H](O)C(=C)[C@@H]2[C@H]2OC(=O)C(=C)[C@@H]21` [AGUERIN B]: the 50% inhibitory concentration (IC50) turned out to be 26.4 µM in the experiment on A549 and 3.3 µM in the experiment on MCF7.

For `C=C(CO)C(=O)O[C@H]1CC(=C)[C@@H]2C[C@H](O)C(=C)[C@@H]2[C@H]2OC(=O)C(=C)[C@@H]21` [CYNAROPICRIN], the IC50 was 16.5 µM in the experiment with A549, 3.2 µM with MCF7, 15.9 µM in the experiment with KB and 5.8 µM in the experiment with SK-MEL-2.

For the molecule `C=C1C(=O)O[C@H]2[C@H]1[C@@H](OC(=O)[C@@]1(C)CO1)CC(=C)[C@@H]1C[C@H](O)[C@](O)(CI)[C@H]21`, the IC50 came out at 13.7 µM in the experiment with A549; 5.6 µM with 1A9; 4.1 µM in the experiment on KB; 18.6 µM in experiment [1]; 4.5 µM in the experiment with HCT-8; 9.4 µM in the experiment on SK-MEL-2.

On to `C=C1C(=O)O[C@H]2[C@H]1[C@@H](OC(=O)[C@@](C)(O)CO)CC(=C)[C@@H]1C[C@H](O)[C@@](O)(CCl)[C@H]21` [CEBELLIN J], for which the IC50 in the experiment on A549 and with MCF7 was over 24 µM in each case.

For the molecule `C=C1C(=O)O[C@H]2[C@H]1[C@@H](OC(=O)[C@](C)(O)CI)CC(=C)[C@@H]1C[C@H](O)[C@](O)(CI)[C@H]21`, the IC50 with A549 was found to be 3.6 µM; in the experiment on 1A9, 1.3 µM; in the experiment on KB, 1 µM; in experiment [1], 5.5 µM; with HCT-8, 1.3 µM; in the experiment with SK-MEL-2 it was 2.6 µM.

As for `C=C(CO)C(=O)O[C@H]1CC(=C)[C@@H]2C[C@H](O)[C@]3(CO3)[C@@H]2[C@H]2OC(=O)C(=C)[C@@H]21` [JANERIN], the IC50 in the experiment with A549 turned out to be 19.9 µM; in the experiment with 1A9, 5 µM; in the experiment on KB it was 3 µM; in experiment [1], 25.9 µM; in the experiment with HCT-8, 5.5 µM; in the experiment with SK-MEL-2, 8 µM.

Regarding `C=C1C(=O)O[C@H]2[C@H]1[C@@H](OC(=O)[C@@]1(C)CO1)CC(=C)[C@@H]1C[C@H](OC(=O)[C@@H]3OC(c4ccccc4)=N[C@H]3c3ccccc3)[C@@]3(CO3)[C@H]21`, the 50% inhibitory concentration (IC50) was found to be 3.4 µM in the experiment on A549; 0.8 µM in the experiment on 1A9; 2.6 µM with KB; 2.6 µM in experiment [1]; 0.5 µM with HCT-8; 1.5 µM in the experiment with SK-MEL-2.

On to `CO[C@@]12[C@H](COC(N)=O)C3=C(C(=O)C(C)=C(N)C3=O)N1C[C@@H]1N[C@@H]12` [MITOMYCIN], for which the IC50 with A549 worked out at 0.3 µM; in the experiment with MCF7, 1.5 µM; in the experiment on KB, 0.6 µM; with HCT-8 it was 0.6 µM.

`C=C1C(=O)O[C@H]2[C@H]1[C@@H](OC(=O)[C@](C)(O)CBr)CC(=C)[C@@H]1C[C@H](O)[C@](O)(CBr)[C@H]21`: the IC50 with A549 is 4.2 µM; with 1A9, 0.4 µM; with KB, 1.1 µM; in experiment [1] it was 1.3 µM.

In the case of `C=C1C(=O)O[C@H]2[C@H]1[C@@H](OC(=O)[C@@]1(C)CO1)CC(=C)[C@@H]1C[C@H](O)[C@](O)(CO)[C@H]21` [BABYLIN B], the IC50 in the experiment with A549 and in the experiment with MCF7 was over 26.3 µM in each case.

On to `C=C1C(=O)O[C@H]2[C@H]1[C@@H](OC(=O)[C@@]1(C)CO1)CC(=C)[C@@H]1C[C@H](OC(=O)[C@H](O)[C@@H](NC(=O)c3ccccc3)c3ccccc3)[C@@]3(CO3)[C@H]21`, for which the IC50 stood at 0.8 µM in the experiment with A549; 0.2 µM in the experiment with 1A9; 0.3 µM with KB; 7.5 µM in experiment [1]; 0.5 µM with HCT-8; 1 µM in the experiment on SK-MEL-2.

By IC50 is commonly meant the concentration needed to halve the response being measured. A higher IC50 goes with weaker potency.
